Read-outs that look alike come from different tables or passages of the source. Marks after values point to notes of the source that are not given here.
Assays:
[1] = format: in vivo, human; settings: for Cmax, gMean / AUC(0-t) / AUC(0-inf) / half-life / Cmax / AUC0–tz, gMean: plasma; for AUC(0-t) / AUC(0-inf) / half-life / Cmax: male, human; for AUC(0-t): AUC0–tz; for AUC(0-inf): AUC0–∞; for AUC0–tz, Adjusted gMean Ratio (90% CI) / Cmax, Adjusted gMean Ratio (90% CI): probe drug + steady-state BI 425809 25 mg vs probe drug only
P-gp = P-gp (Homo sapiens, UniProt P08183); format: in vitro ADME; settings: Caco-2 cell monolayer; zosuquidar 1 μM, BI 425809 1-100 μM
Chain of P-gp (P08183 whole entry): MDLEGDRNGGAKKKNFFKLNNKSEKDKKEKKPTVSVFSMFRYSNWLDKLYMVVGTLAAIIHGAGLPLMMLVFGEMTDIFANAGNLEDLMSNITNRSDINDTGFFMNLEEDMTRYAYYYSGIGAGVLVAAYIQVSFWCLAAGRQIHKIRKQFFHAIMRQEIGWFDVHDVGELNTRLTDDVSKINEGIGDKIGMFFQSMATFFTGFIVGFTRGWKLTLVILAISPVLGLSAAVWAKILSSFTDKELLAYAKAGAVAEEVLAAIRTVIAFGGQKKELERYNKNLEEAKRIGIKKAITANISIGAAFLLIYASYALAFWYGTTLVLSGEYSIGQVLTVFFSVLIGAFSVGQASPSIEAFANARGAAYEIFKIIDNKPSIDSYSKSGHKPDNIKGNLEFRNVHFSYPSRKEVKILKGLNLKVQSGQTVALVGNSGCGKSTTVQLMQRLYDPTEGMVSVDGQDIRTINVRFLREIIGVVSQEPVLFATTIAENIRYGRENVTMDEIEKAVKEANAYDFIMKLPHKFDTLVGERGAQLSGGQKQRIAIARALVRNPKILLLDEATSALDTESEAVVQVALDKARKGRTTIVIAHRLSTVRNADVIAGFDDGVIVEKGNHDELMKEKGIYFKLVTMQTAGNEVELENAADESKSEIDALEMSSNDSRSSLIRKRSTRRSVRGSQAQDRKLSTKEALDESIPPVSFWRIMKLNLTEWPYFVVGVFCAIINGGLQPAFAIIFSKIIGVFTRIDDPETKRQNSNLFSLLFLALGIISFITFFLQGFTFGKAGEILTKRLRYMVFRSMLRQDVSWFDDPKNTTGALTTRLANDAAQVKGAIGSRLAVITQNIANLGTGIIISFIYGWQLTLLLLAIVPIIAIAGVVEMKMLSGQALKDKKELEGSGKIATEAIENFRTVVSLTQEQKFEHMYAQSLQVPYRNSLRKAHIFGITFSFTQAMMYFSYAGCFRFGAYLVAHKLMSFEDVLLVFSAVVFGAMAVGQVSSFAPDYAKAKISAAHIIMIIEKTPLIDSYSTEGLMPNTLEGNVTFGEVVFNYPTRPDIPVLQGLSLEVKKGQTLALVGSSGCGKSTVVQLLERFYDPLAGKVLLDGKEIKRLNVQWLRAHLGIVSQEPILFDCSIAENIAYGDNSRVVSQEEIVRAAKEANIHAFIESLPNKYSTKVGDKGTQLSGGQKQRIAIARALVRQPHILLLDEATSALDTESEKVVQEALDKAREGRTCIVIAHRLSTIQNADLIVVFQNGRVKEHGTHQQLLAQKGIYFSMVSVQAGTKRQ
Method in brief: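 Bidirectional Caco-2 monolayer transport in HBSS with 15 mM HEPES, pH 7.4, after 30 min equilibration. [³H]digoxin (1 μM) went in the donor side, and test compound (1–100 μM) or zosuquidar (1 μM) on both sides. After 30 min preincubation, sampling ran to 90 min and was read by scintillation counting. Papp gave the B-to-A/A-to-B efflux ratio, and IC50 with slope factor came from nonlinear regression of efflux ratio against inhibitor concentration.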

[2] = +BI 425809 25 mg at steady state
[3] = Probe Drug + BI 425809 25 mg once daily at steady state, healthy males
[4] = arithmetic mean (SD), +BI 425809 25 mg at steady state
[5] = gMean, Probe Drug + BI 425809 25 mg once daily at steady state, healthy males
[6] = gMean, Probe Drug Only, healthy males
[7] = probe drug alone (cocktail or digoxin alone)

Structure (SMILES) | Cmax, gMean [1, 3] | Cmax, gMean ([1]; Probe Drug Only, healthy males) | AUC(0-t) [1, 4] | AUC(0-t) [1, 5] | AUC(0-t) [1, 6] | AUC(0-inf) [1, 4] | AUC0–tz, Adjusted gMean Ratio (90% CI) [1] | Cmax, Adjusted gMean Ratio (90% CI) [1] | Cmax, arithmetic mean (SD) [1, 7] | Cmax [1, 4] | Cmax [1, 5] | Cmax [1, 6] | AUC0–tz, arithmetic mean (SD) [1, 2] | AUC0–∞, arithmetic mean (SD) [1, 2] | AUC0–tz, gMean [1, 3] | AUC0–tz, gMean ([1]; Probe Drug Only, healthy males) | AUC0–tz, arithmetic mean (SD) [1, 7] | AUC0–∞, arithmetic mean (SD) [1, 7] | also measured
C[C@H]1O[C@@H](O[C@H]2[C@@H](O)C[C@H](O[C@H]3[C@@H](O)C[C@H](O[C@H]4CC[C@@]5(C)[C@H](CC[C@@H]6[C@@H]5C[C@@H](O)[C@]5(C)[C@@H](C7=CC(=O)OC7)CC[C@]65O)C4)O[C@@H]3C)O[C@@H]2C)C[C@H](O)[C@@H]1O [Digoxin, digoxin] | 1.1 ng/mL | 1.1 ng/mL | 10 ng·h/mL | 9.5 ng·h/mL | 9.7 ng·h/mL | 20.1 ng·h/mL | 97.9 (86.6–110.6) % | 100.6 (86.9–116.5) % | 1.1 (0.3) ng/mL | – | – | – | – | – | – | – | – | – | Cmax, arithmetic mean (SD) [1, 2]: 1.1 (0.3) ng/mL; half-life ([1]; t1/2, arithmetic mean (SD), +BI 425809 25 mg at steady state): 54.2 h; adjusted gMean ratios for AUC0–tz and Cmax (in words) ([1]; presence vs absence of steady-state BI 425809): within ±4% of 100%
Cc1ncc2n1-c1ccc(Cl)cc1C(c1ccccc1F)=NC2 [Midazolam, midazolam] | – | – | 16.7 ng·h/mL | 16.6 ng·h/mL | 23.5 ng·h/mL | 17.4 ng·h/mL | 70.6 (63.9–78.1) % | 77.6 (67.3–89.4) % | 9.03 (3.3)* ng/mL | 6.9 ng/mL | 6.6 ng/mL | 8.5 ng/mL | – | – | – | – | – | – | decrease of the adjusted gMean ratio ([1]; BI 425809 25 mg once daily): 29.4%; half-life ([1]; t1/2, gMean (geometric coefficient of variation), on a background of steady-state BI 425809): 2.8 h; t1/2, gMean (geometric coefficient of variation) ([1]; midazolam alone): 3.3 [22.8] hours; AUC0–tz, Adjusted gMean Ratio (90% CI) ([1]; listed as midazolam): 70.6%; Cmax, Adjusted gMean Ratio (90% CI) ([1]; listed as midazolam): 77.6%
COc1ccc2[nH]c([S+]([O-])Cc3ncc(C)c(OC)c3C)nc2c1 (centres unmarked) [Omeprazole, omeprazole] | – | – | – | 430 ng·h/mL | 483 ng·h/mL | 609 ng·h/mL | – | – | – | 257 ng/mL | 225 ng/mL | 220 ng/mL | 604.0 (733.0) ng⋅h/mL | – | – | – | – | – | –
CC(=O)C[C@H](c1ccccc1)c1c(O)c2ccccc2oc1=O [R-warfarin] | 541.8 ng/mL | 525.0 ng/mL | – | – | – | – | – | – | – | – | – | – | 23,000.0 (5360.0) ng⋅h/mL | 27,500.0 (7200.0) ng⋅h/mL | 22,457.1 ng⋅h/mL | 22,615.1 ng⋅h/mL | 23,000.0 (4860.0) ng⋅h/mL | 27,900.0 (6680.0) ng⋅h/mL | –
CC(=O)C[C@@H](c1ccccc1)c1c(O)c2ccccc2oc1=O [S-warfarin] | 553.7 ng/mL | – | – | – | – | – | – | – | – | – | – | – | 15,600.0 (3590.0) ng⋅h/mL | 17,000.0 (3880.0) ng⋅h/mL | 15,205.1 ng⋅h/mL | 15,107.9 ng⋅h/mL | 15,400.0 (3480.0) ng⋅h/mL | 16,900.0 (3870.0) ng⋅h/mL | –
O[C@@H](COc1cccc2ncccc12)CN1CCN([C@@H]2c3ccccc3[C@@H]3[C@H](c4ccccc42)C3(F)F)CC1 [zosuquidar] | – | – | – | – | – | – | – | – | – | – | – | – | – | – | – | – | – | – | effect on P-gp-mediated transcellular transport of digoxin (in words) (P-gp): inhibited

— PMC9988221 (Journal of Clinical Psychopharmacology, 2023)
